Source: ChEMBL document CHEMBL4665633, “Cereblon versus VHL: Hijacking E3 ligases against each other using PROTACs” (Bioorg Med Chem, 2019)
Calls of active or inactive are those of the source. The calls are words filed in the database; no cut-off is given here.

Legend:
Assay type in all cases: cell-based
[1] = molecular target: T1, Protein cereblon/von Hippel-Lindau disease tumor suppressor (Homo sapiens, UniProt P40337+Q96SW2); experiment: Protac activity at VHL/CRBN in human HeLa cells assessed as pVHL19 protein abundance at 10 nM after 4 hrs by Western blot analysis relative to DMSO
Method in brief: (§1)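 HeLa cells (5 × 10⁵, DMEM + 10% FBS, 37 °C, 5% CO₂, ≤30 passages) seeded overnight, then treated 4 h with compound at single or graded concentrations (0.1% v/v DMSO final). RIPA lysates equalised by Bradford; SDS-PAGE and anti-CRBN/anti-VHL immunoblots; bands normalised to β-tubulin and expressed as % of mean DMSO vehicle. DC₅₀ from fit of band intensity versus log[concentration].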

[2] = molecular target: T1, Protein cereblon/von Hippel-Lindau disease tumor suppressor; experiment: Protac activity at VHL/CRBN in human HeLa cells assessed as pVHL30 protein abundance at 10 nM after 4 hrs by Western blot analysis relative to DMSO; method in brief: as §1
[3] = molecular target: T1, Protein cereblon/von Hippel-Lindau disease tumor suppressor; experiment: Protac activity at VHL/CRBN in human HeLa cells assessed as CRBN protein abundance at 10 nM after 4 hrs by Western blot analysis relative to DMSO; method in brief: as §1
[4] = molecular target: T1, Protein cereblon/von Hippel-Lindau disease tumor suppressor; experiment: Protac activity at VHL/CRBN in human HeLa cells assessed as pVHL19 protein abundance at 1 uM after 4 hrs by Western blot analysis relative to DMSO
Method in brief: (§2)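 HeLa cells seeded overnight, then exposed to 1 µM compound (0.1% v/v DMSO final) over a time course. Cells were DPBS-washed and RIPA-lysed with protease inhibitors and benzonase; equal protein was loaded. Immunoblots for CRBN and VHL isoforms were quantified against β-tubulin and reported relative to the averaged 0.1% DMSO vehicle.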

[5] = molecular target: T1, Protein cereblon/von Hippel-Lindau disease tumor suppressor; experiment: Protac activity at VHL/CRBN in human HeLa cells assessed as pVHL30 protein abundance at 1 uM after 4 hrs by Western blot analysis relative to DMSO; method in brief: as §2
[6] = molecular target: T1, Protein cereblon/von Hippel-Lindau disease tumor suppressor; experiment: Protac activity at VHL/CRBN in human HeLa cells assessed as CRBN protein abundance at 1 uM after 4 hrs by Western blot analysis relative to DMSO; method in brief: as §2
[7] = molecular target: T1, Protein cereblon/von Hippel-Lindau disease tumor suppressor; experiment: Protac activity at VHL/CRBN in human HeLa cells assessed as induction of VHL degradation at 1 uM after 4 hrs by Western blot analysis; method in brief: as §1
[8] = molecular target: T1, Protein cereblon/von Hippel-Lindau disease tumor suppressor; experiment: Protac activity at VHL/CRBN in HEK293 cells assessed as pVHL19 protein abundance at 1 uM after 4 hrs by Western blot analysis relative to DMSO
Method in brief: (§3)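 HEK293 cells (DMEM, 10% FBS, penicillin/streptomycin, L-glutamine; 37 °C, 5% CO2; ≤30 passages) seeded at 1 × 10⁶ per well overnight, then treated with compound at 0.1% v/v final DMSO. Cells were lysed in RIPA with protease inhibitors and benzonase, then clarified. Equal Bradford-quantified protein was immunoblotted for CRBN/VHL. Bands were normalised to β-tubulin and expressed as % of mean 0.1% DMSO vehicle.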

[9] = molecular target: T1, Protein cereblon/von Hippel-Lindau disease tumor suppressor; experiment: Protac activity at VHL/CRBN in HEK293 cells assessed as pVHL19 protein abundance at 1 uM after 24 hrs by Western blot analysis relative to DMSO; method in brief: as §3
[10] = molecular target: T1, Protein cereblon/von Hippel-Lindau disease tumor suppressor; experiment: Protac activity at VHL/CRBN in HEK293 cells assessed as pVHL30 protein abundance at 1 uM after 4 hrs by Western blot analysis relative to DMSO; method in brief: as §3
[11] = molecular target: T1, Protein cereblon/von Hippel-Lindau disease tumor suppressor; experiment: Protac activity at VHL/CRBN in HEK293 cells assessed as pVHL30 protein abundance at 1 uM after 24 hrs by Western blot analysis relative to DMSO; method in brief: as §3
[12] = molecular target: T1, Protein cereblon/von Hippel-Lindau disease tumor suppressor; experiment: Protac activity at VHL/CRBN in HEK293 cells assessed as CRBN protein abundance at 1 uM after 4 hrs by Western blot analysis relative to DMSO; method in brief: as §3
[13] = molecular target: T1, Protein cereblon/von Hippel-Lindau disease tumor suppressor; experiment: Protac activity at VHL/CRBN in HEK293 cells assessed as CRBN protein abundance at 1 uM after 24 hrs by Western blot analysis relative to DMSO; method in brief: as §3
[14] = molecular target: T1, Protein cereblon/von Hippel-Lindau disease tumor suppressor; experiment: Protac activity at VHL/CRBN in HEK293 cells assessed as pVHL19 protein abundance after 4 hrs by Western blot analysis relative to DMSO; method in brief: as §3
[15] = molecular target: T1, Protein cereblon/von Hippel-Lindau disease tumor suppressor; experiment: Protac activity at VHL/CRBN in HEK293 cells assessed as pVHL30 protein abundance after 4 hrs by Western blot analysis relative to DMSO; method in brief: as §3
[16] = molecular target: T1, Protein cereblon/von Hippel-Lindau disease tumor suppressor; experiment: Protac activity at VHL/CRBN in HEK293 cells assessed as CRBN protein abundance after 4 hrs by Western blot analysis relative to DMSO; method in brief: as §3
[17] = molecular target: T1, Protein cereblon/von Hippel-Lindau disease tumor suppressor; experiment: Protac activity at VHL/CRBN in human HeLa cells assessed as pVHL19 protein abundance at 1 uM after 24 hrs by Western blot analysis relative to DMSO; method in brief: as §2
[18] = molecular target: T1, Protein cereblon/von Hippel-Lindau disease tumor suppressor; experiment: Protac activity at VHL/CRBN in human HeLa cells assessed as pVHL30 protein abundance at 1 uM after 24 hrs by Western blot analysis relative to DMSO; method in brief: as §2
[19] = molecular target: T1, Protein cereblon/von Hippel-Lindau disease tumor suppressor; experiment: Protac activity at VHL/CRBN in human HeLa cells assessed as CRBN protein abundance at 1 uM after 24 hrs by Western blot analysis relative to DMSO; method in brief: as §2
[20] = molecular target: T1, Protein cereblon/von Hippel-Lindau disease tumor suppressor; experiment: Protac activity at VHL/CRBN in human HeLa cells assessed as pVHL19 protein abundance after 4 hrs by Western blot analysis relative to DMSO; method in brief: as §1
[21] = molecular target: T1, Protein cereblon/von Hippel-Lindau disease tumor suppressor; experiment: Protac activity at VHL/CRBN in human HeLa cells assessed as pVHL30 protein abundance after 4 hrs by Western blot analysis relative to DMSO; method in brief: as §1
[22] = molecular target: T1, Protein cereblon/von Hippel-Lindau disease tumor suppressor; experiment: Protac activity at VHL/CRBN in human HeLa cells assessed as CRBN protein abundance after 4 hrs by Western blot analysis relative to DMSO
Method in brief: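 HeLa cells (DMEM, 10% FBS, penicillin/streptomycin, L-glutamine; 37 °C, 5% CO2) seeded at 5 × 10⁵ per well overnight, then treated in 0.1% v/v final DMSO. Cells were lysed in RIPA with protease inhibitors and benzonase, and equal protein was run on SDS-PAGE/nitrocellulose blots probed with anti-CRBN. Bands were normalised to β-tubulin and expressed relative to mean 0.1% DMSO vehicle.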

[23] = molecular target: T1, Protein cereblon/von Hippel-Lindau disease tumor suppressor; experiment: Protac activity at VHL/CRBN in human HeLa cells assessed as induction of CRBN degradation at 1 uM after 4 hrs by Western blot analysis relative to control; method in brief: as §1

T1 sequence (P40337 whole entry, looked up): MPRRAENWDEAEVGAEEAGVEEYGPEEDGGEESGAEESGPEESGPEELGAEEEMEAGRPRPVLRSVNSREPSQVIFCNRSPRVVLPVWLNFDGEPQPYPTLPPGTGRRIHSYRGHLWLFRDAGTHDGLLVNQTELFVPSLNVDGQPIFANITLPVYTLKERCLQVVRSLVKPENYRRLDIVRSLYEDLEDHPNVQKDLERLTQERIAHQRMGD
T1 sequence (Q96SW2 whole entry, looked up): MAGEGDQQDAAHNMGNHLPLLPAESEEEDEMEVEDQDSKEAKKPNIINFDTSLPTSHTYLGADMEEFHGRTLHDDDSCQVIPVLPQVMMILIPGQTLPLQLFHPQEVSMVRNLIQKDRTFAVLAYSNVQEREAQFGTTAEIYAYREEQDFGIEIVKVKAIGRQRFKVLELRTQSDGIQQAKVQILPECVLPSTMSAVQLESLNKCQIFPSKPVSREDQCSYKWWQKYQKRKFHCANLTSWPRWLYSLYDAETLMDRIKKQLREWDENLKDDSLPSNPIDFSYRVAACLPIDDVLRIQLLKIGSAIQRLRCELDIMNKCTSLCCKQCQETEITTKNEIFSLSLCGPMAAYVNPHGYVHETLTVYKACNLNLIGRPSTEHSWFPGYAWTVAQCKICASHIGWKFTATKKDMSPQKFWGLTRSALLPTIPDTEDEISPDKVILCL

| SMILES | Activity [1] | Activity [2] | Activity [3] | Activity [4] | Activity [5] | Activity [6] | Activity [7] | further results |
| --- | --- | --- | --- | --- | --- | --- | --- | --- |
| Cc1ncsc1-c1ccc(CNC(=O)[C@@H]2C[C@@H](O)CN2C(=O)[C@@H](NC(=O)C2(F)CC2)C(C)(C)SCCCCC(=O)NCCNc2cccc3c2C(=O)N(C2CCC(=O)NC2=O)C3=O)cc1 (some centres undefined) | 93% | 53% | 82% | 117% | 114% | 81% | inactive |  |
| O=C1CCC(N2C(=O)c3cccc(NCCOCCOCCNc4cccc5c4C(=O)N(C4CCC(=O)NC4=O)C5=O)c3C2=O)C(=O)N1 (centres undefined) | 95% | 95% | 38% | 100% | 87% | 34% | inactive | Activity [8]: 97%; Activity [9]: 99%; Activity [10]: 99%; Activity [11]: 96%; Activity [12]: 37%; Activity [13]: 25%; Activity [14]: 94%; Activity [15]: 95%; Activity [16]: 52%; Activity [17]: 107%; Activity [18]: 102%; Activity [19]: 29%; Activity [20]: 104%; Activity [21]: 109%; Activity [22]: 40% |
| Cc1ncsc1-c1ccc(CNC(=O)[C@@H]2C[C@@H](O)CN2C(=O)[C@@H](NC(=O)C2(F)CC2)C(C)(C)SCCOCCOCCOCC(=O)NCCNc2cccc3c2C(=O)N(C2CCC(=O)NC2=O)C3=O)cc1 (some centres undefined) | 87% | 75% | 78% | 121% | 104% | 71% | inactive |  |
| Cc1ncsc1-c1ccc(CNC(=O)[C@@H]2C[C@@H](O)CN2C(=O)[C@@H](NC(=O)C2(F)CC2)C(C)(C)C)c(OCCOCCOCCOCC(=O)NCCNc2cccc3c2C(=O)N(C2CCC(=O)NC2=O)C3=O)c1 (some centres undefined) | 97% | 76% | 94% | 115% | 113% | 71% | inactive |  |
| Cc1ncsc1-c1ccc(CNC(=O)[C@@H]2C[C@@H](O)CN2C(=O)[C@@H](NC(=O)C2(F)CC2)C(C)(C)C)c(OCCOCCOCCOCCOCCOCC(=O)NCCNc2cccc3c2C(=O)N(C2CCC(=O)NC2=O)C3=O)c1 (some centres undefined) | 89% | 76% | 86% | 103% | 77% | 46% | inactive | Activity [23]: 54% |
| Cc1ncsc1-c1ccc(CNC(=O)[C@@H]2C[C@@H](O)CN2C(=O)[C@@H](NC(=O)COCCOCCOCC(=O)NCCNc2cccc3c2C(=O)N(C2CCC(=O)NC2=O)C3=O)C(C)(C)C)cc1 (some centres undefined) | 94% | 104% | 91% | 102% | 89% | 91% | inactive |  |
| Cc1ncsc1-c1ccc(CNC(=O)[C@@H]2C[C@@H](O)CN2C(=O)[C@@H](NC(=O)C2(F)CC2)C(C)(C)C)c(OCCCCC(=O)NCCNc2cccc3c2C(=O)N(C2CCC(=O)NC2=O)C3=O)c1 (some centres undefined) | 100% | 64% | 80% | 134% | 126% | 95% | inactive |  |
| Cc1ncsc1-c1ccc(CNC(=O)[C@@H]2C[C@@H](O)CN2C(=O)[C@@H](NC(=O)COCCCCCCOCC(=O)NCCNc2cccc3c2C(=O)N(C2CCC(=O)NC2=O)C3=O)C(C)(C)C)cc1 (some centres undefined) | 101% | 50% | 75% | 100% | 75% | 65% | inactive |  |

Second part, led by results:

| Activity [1] | Activity [2] | Activity [3] | Activity [4] | Activity [5] | Activity [6] | Activity [7] | SMILES | further results |
| --- | --- | --- | --- | --- | --- | --- | --- | --- |
| 97% | 0% | 87% | 97% | 1% | 103% | inactive | Cc1ncsc1-c1ccc(CNC(=O)[C@@H]2C[C@@H](O)CN2C(=O)[C@@H](NC(=O)COCCOCCOCCOCCOCCOCC(=O)N[C@H](C(=O)N2C[C@H](O)C[C@H]2C(=O)NCc2ccc(-c3scnc3C)cc2)C(C)(C)C)C(C)C)cc1 | Activity [8]: 95%; Activity [9]: 99%; Activity [10]: 1%; Activity [11]: 3%; Activity [12]: 102%; Activity [13]: 109%; Activity [14]: 95%; Activity [15]: 6%; Activity [16]: 100%; Activity [17]: 122%; Activity [18]: 11%; Activity [19]: 118%; Activity [20]: 100%; Activity [21]: 0%; Activity [22]: 99% |
| 89% | 87% | 82% | 112% | 110% | 68% | inactive | Cc1ncsc1-c1ccc(CNC(=O)[C@@H]2C[C@@H](O)CN2C(=O)[C@@H](NC(=O)C2(F)CC2)C(C)(C)SCCOCCOCCOCCOCCOCC(=O)NCCNc2cccc3c2C(=O)N(C2CCC(=O)NC2=O)C3=O)cc1 (some centres undefined) |  |
| 99% | 54% | 82% | 95% | 91% | 91% | inactive | Cc1ncsc1-c1ccc(CNC(=O)[C@@H]2C[C@@H](O)CN2C(=O)[C@@H](NC(=O)COCCOCCOCCOCCOCCOCCOCCOCCOCC(=O)NCCNc2cccc3c2C(=O)N(C2CCC(=O)NC2=O)C3=O)C(C)(C)C)cc1 (some centres undefined) |  |
| 98% | 67% | 91% | 103% | 101% | 94% | inactive | Cc1ncsc1-c1ccc(CNC(=O)[C@@H]2C[C@@H](O)CN2C(=O)[C@@H](NC(=O)COCCOCCOCCOCC(=O)NCCNc2cccc3c2C(=O)N(C2CCC(=O)NC2=O)C3=O)C(C)(C)C)cc1 (some centres undefined) |  |
| 92% | 53% | 81% | 103% | 95% | 94% | inactive | Cc1ncsc1-c1ccc(CNC(=O)[C@@H]2C[C@@H](O)CN2C(=O)[C@@H](NC(=O)COCCOCCOCCOCCOCC(=O)NCCNc2cccc3c2C(=O)N(C2CCC(=O)NC2=O)C3=O)C(C)(C)C)cc1 (some centres undefined) |  |
| 93% | 80% | 85% | 97% | 96% | 86% | inactive | Cc1ncsc1-c1ccc(CNC(=O)[C@@H]2C[C@@H](O)CN2C(=O)[C@@H](NC(=O)COCCOCCOCCOCCOCCOCC(=O)NCCNc2cccc3c2C(=O)N(C2CCC(=O)NC2=O)C3=O)C(C)(C)C)cc1 (some centres undefined) |  |
